In ChEMBL document CHEMBL4387704, “Design, synthesis and biological evaluation of novel isoindolinone derivatives as potent histone deacetylase inhibitors” (Eur J Med Chem, 2019):

How the values were obtained:
[1] = target: Histone deacetylase 1 (Homo sapiens, UniProt Q13547); test: Inhibition of HDAC1 (unknown origin) using Fluor de Lys substrate by fluorescence assay relative to control; details: read-out: IC50
[2] = target: Histone deacetylase 2 (Homo sapiens, UniProt Q92769); test: Inhibition of HDAC2 (unknown origin) using Fluor de Lys substrate by fluorescence assay relative to control
Chain of Histone deacetylase 2 (Q92769 whole entry, canonical isoform): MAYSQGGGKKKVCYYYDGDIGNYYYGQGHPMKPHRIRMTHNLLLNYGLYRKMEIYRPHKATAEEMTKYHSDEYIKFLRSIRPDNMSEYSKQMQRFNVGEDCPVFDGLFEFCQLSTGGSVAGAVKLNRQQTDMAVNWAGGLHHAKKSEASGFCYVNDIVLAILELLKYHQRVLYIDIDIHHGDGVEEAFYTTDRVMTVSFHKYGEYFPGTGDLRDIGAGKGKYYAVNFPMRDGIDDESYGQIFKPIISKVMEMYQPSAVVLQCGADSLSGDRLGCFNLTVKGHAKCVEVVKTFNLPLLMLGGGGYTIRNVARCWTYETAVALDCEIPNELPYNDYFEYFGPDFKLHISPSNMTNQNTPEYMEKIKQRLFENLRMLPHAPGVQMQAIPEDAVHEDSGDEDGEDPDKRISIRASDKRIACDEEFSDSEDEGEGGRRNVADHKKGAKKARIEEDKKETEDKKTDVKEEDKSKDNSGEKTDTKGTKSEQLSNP
Outline: (§1)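 Recombinant HDAC isoform assays run by a contract lab. Compounds in DMSO, 10-dose IC50 mode, 3-fold serial dilution from 50 μM. Duplicate runs; IC50 from curve fitting.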

[3] = target: Histone deacetylase 11 (Homo sapiens, UniProt Q96DB2); test: Inhibition of HDAC11 (unknown origin) using Fluor de Lys substrate by fluorescence assay relative to control; outline: as §1
Chain of Histone deacetylase 11 (Q96DB2 whole entry): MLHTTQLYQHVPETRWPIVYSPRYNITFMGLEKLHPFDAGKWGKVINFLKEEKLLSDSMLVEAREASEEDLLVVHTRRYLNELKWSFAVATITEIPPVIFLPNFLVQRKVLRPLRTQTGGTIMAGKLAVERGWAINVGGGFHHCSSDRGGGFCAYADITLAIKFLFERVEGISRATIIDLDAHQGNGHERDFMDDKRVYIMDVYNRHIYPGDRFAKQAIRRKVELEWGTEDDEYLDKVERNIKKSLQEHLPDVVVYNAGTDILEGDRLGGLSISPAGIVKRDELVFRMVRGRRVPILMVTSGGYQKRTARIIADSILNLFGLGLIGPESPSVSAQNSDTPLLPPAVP

[4] = system: HL-60; test: Antiproliferative activity against human HL60 assessed as reduction in cell viability measured after 72 hrs using alamar blue based fluorescence method; type: functional; details: HL-60, 72 h
Outline: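 Leukemia lines grown in IMDM with penicillin/streptomycin, HL-60 with 20% FBS and K562 with 10% FBS, at 37 °C, 5% CO2. Cells in 96-well plates exposed to drug for 72 h. Alamar blue (1 mM solution) added for 5–6 h, fluorescence read at 530/590 nm.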

[5] = organism: Homo sapiens; test: Selectivity index, ratio of IC50 of HDCA8 (unknown origin) to IC50 of HDCA1 (unknown origin)
[6] = system: K562; test: Potency index, ratio of IC50 of chidamide to IC50 of test compound against human K562 cells; type: functional
[7] = system: HCT-116; test: Potency index, ratio of IC50 of chidamide to IC50 of test compound against human HCT116 cells; type: functional
[8] = system: MCF7; test: Potency index, ratio of IC50 of chidamide to IC50 of test compound against human MCF7 cells; type: functional
[9] = system: NCI-H226; test: Growth inhibition of human NCI-H226 assessed as cell growth inhibition at 10 uM incubated for 48 hrs by sulforhodamine B assay; type: functional; details: NCI-H226, 48 h, read-out: GI
[10] = system: NCI-H322M; test: Growth inhibition of human NCI-H322M assessed as cell growth inhibition at 10 uM incubated for 48 hrs by sulforhodamine B assay; type: functional; details: read-out: GI
[11] = system: HCT-116; test: Growth inhibition of human HCT116 cells assessed as cell growth inhibition at 10 uM incubated for 48 hrs by sulforhodamine B assay; type: functional; details: HCT-116, 48 h, read-out: GI
[12] = system: HT-29; test: Growth inhibition of human HT-29 cells assessed as cell growth inhibition at 10 uM incubated for 48 hrs by sulforhodamine B assay; type: functional; details: HT-29, 48 h, read-out: GI
[13] = system: DU-145; test: Growth inhibition of human DU145 cells assessed as cell growth inhibition at 10 uM incubated for 48 hrs by sulforhodamine B assay; type: functional; details: DU-145, 48 h, read-out: GI
[14] = system: UO-31; test: Growth inhibition of human UO31 cells assessed as cell growth inhibition at 10 uM incubated for 48 hrs by sulforhodamine B assay; type: functional; details: UO-31, 48 h, read-out: GI
[15] = system: TK-10; test: Growth inhibition of human TK10 cells assessed as cell growth inhibition at 10 uM incubated for 48 hrs by sulforhodamine B assay; type: functional; details: TK-10, 48 h, read-out: GI
[16] = system: SN12C; test: Growth inhibition of human SN12C cells assessed as cell growth inhibition at 10 uM incubated for 48 hrs by sulforhodamine B assay; type: functional; details: read-out: GI
[17] = system: SNB-75; test: Growth inhibition of human SNB75 cells assessed as cell growth inhibition at 10 uM incubated for 48 hrs by sulforhodamine B assay; type: functional; details: SNB-75, 48 h, read-out: GI
[18] = system: U-251; test: Growth inhibition of human U251 cells assessed as cell growth inhibition at 10 uM incubated for 48 hrs by sulforhodamine B assay; type: functional; details: U-251, 48 h, read-out: GI
[19] = system: SK-MEL-5; test: Growth inhibition of human SK-MEL-5 cells assessed as cell growth inhibition at 10 uM incubated for 48 hrs by sulforhodamine B assay; type: functional; details: SK-MEL-5, 48 h, read-out: GI
[20] = system: OVCAR-4; test: Growth inhibition of human OVCAR4 cells assessed as cell growth inhibition at 10 uM incubated for 48 hrs by sulforhodamine B assay; type: functional; details: OVCAR-4, 48 h, read-out: GI
[21] = system: OVCAR-5; test: Growth inhibition of human OVCAR5 cells assessed as cell growth inhibition at 10 uM incubated for 48 hrs by sulforhodamine B assay; type: functional; details: OVCAR-5, 48 h, read-out: GI
[22] = system: OVCAR-8; test: Growth inhibition of human OVCAR8 cells assessed as cell growth inhibition at 10 uM incubated for 48 hrs by sulforhodamine B assay; type: functional; details: OVCAR-8, 48 h, read-out: GI
[23] = system: BT-549; test: Growth inhibition of human BT549 cells assessed as cell growth inhibition at 10 uM incubated for 48 hrs by sulforhodamine B assay; type: functional; details: BT-549, 48 h, read-out: GI
[24] = system: Hs-578T; test: Growth inhibition of human Hs 578T cells assessed as cell growth inhibition at 10 uM incubated for 48 hrs by sulforhodamine B assay; type: functional; details: read-out: GI
[25] = system: MCF7; test: Growth inhibition of human MCF7 cells assessed as cell growth inhibition at 10 uM incubated for 48 hrs by sulforhodamine B assay; type: functional; details: MCF7, 48 h, read-out: GI
[26] = system: MDA-MB-231; test: Growth inhibition of human MDA-MB-231 cells assessed as cell growth inhibition at 10 uM incubated for 48 hrs by sulforhodamine B assay; type: functional; details: MDA-MB-231, 48 h, read-out: GI
[27] = Metabolic stability in rat liver microsomes assessed as internal clearance at 1 uM preincubated for 10 mins followed by NADPH addition measured upto 60 mins by LC-MS/MS analysis; type: ADME, Microsome; details: read-out: CLH
Outline: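 Liver microsomes from male SD rat, dog or human at 0.5 mg/mL in 100 mM potassium phosphate pH 7.4 with 1 μM compound. Prewarmed 37 °C 10 min, started with 1 mM NADPH. Stopped at 0, 5, 10, 20, 40, 60 min with cold methanol containing glibenclamide internal standard; supernatant by LC–MS/MS; T1/2 and CLint derived.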

[28] = AUC (0 to infinity) in Sprague-Dawley rat at 1 mg/kg, iv by LC-MS/MS analysis; type: ADME, organism-based; set-up: dose 1 mg/kg, route intravenous, time infinity; details: in vivo
Outline: (§2)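 Male SD rats, 199-214 g, three per route. Single iv dose of 1 mg/kg or oral dose of 10 mg/kg. About 200 μL blood drawn from the jugular vein into heparinized tubes at set times, then spun to plasma. 30 μL plasma precipitated with CH3CN containing verapamil and glibenclamide as internal standards. Plasma drug level measured by LC-MS/MS.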

[29] = AUC (0 to infinity) in Sprague-Dawley rat at 10 mg/kg, po by LC-MS/MS analysis; type: ADME, organism-based; set-up: dose 10 mg/kg, time infinity, route oral; details: in vivo; outline: as §2
[30] = Terminal half life in Sprague-Dawley rat at 10 mg/kg, po by LC-MS/MS analysis; type: ADME, organism-based; details: in vivo, read-out: beta t1/2 (converted)
Outline: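 Male SD rats (199-214 g), three per route, single dose 1 mg/kg iv or 10 mg/kg po. Jugular blood (~200 μL) into heparinized tubes at set times; plasma by centrifugation, protein precipitation with acetonitrile containing verapamil and glibenclamide; drug measured by LC-MS/MS.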

Chain of Histone deacetylase 1 (Q13547 whole entry): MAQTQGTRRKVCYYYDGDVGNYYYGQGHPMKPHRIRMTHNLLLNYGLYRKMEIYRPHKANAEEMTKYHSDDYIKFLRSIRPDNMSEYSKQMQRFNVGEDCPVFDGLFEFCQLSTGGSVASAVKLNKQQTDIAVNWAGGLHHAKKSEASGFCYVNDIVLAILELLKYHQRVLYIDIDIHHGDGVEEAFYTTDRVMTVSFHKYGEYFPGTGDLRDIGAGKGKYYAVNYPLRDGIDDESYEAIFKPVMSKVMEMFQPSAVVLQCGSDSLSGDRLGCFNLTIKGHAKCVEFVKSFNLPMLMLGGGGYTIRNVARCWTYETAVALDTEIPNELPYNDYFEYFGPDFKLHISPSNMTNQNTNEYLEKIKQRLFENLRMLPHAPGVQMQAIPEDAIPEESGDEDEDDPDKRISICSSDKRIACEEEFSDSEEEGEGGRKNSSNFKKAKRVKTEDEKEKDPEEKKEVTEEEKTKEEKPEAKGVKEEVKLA

Compound: Nc1cc(F)ccc1NC(=O)c1ccc(CNC(=O)/C=C2\NC(=O)c3ccccc32)cc1
- IC50 [1]: 65.1 nM
- IC50 [2]: 75 nM
- IC50 [3]: 632 nM
- IC50 [4]: 373 nM
- Ratio IC50 [5]: 17
- Ratio IC50 [6]: 4
- Ratio IC50 [7]: 2.5
- Ratio IC50 [8]: 2
- inhibition of growth at 10 µM [9]: 30.2%
- inhibition of growth at 10 µM [10]: 14.2%
- inhibition of growth at 10 µM [11]: 73.3%
- inhibition of growth at 10 µM [12]: 40.4%
- inhibition of growth at 10 µM [13]: 13%
- inhibition of growth at 10 µM [14]: 50.1%
- inhibition of growth at 10 µM [15]: 72.3%
- inhibition of growth at 10 µM [16]: 30.8%
- inhibition of growth at 10 µM [17]: 30.6%
- inhibition of growth at 10 µM [18]: 35.9%
- inhibition of growth at 10 µM [19]: 34.7%
- inhibition of growth at 10 µM [20]: 21.3%
- inhibition of growth at 10 µM [21]: 36.4%
- inhibition of growth at 10 µM [22]: 55.9%
- inhibition of growth at 10 µM [23]: 6.06%
- inhibition of growth at 10 µM [24]: 29.3%
- inhibition of growth at 10 µM [25]: 35.5%
- inhibition of growth at 10 µM [26]: 22.4%
- microsomal CLint at 1 µM [27]: 11.7 µL/min/mg
- AUC(0-inf) [28]: 784 ng·h/mL
- AUC(0-inf) [29]: 1740 ng·h/mL
- half-life [30]: 1.3 h
